Screening data from PubChem BioAssay.
This excerpt belongs to a sample that is enriched for hits.
zfTRPN1 agonist: zebrafish TRPN1 channel agonists, primary screen, cell-based, HEK293, calcium fluorescence. 220,000 tested, 0.18% active. AID 1424, 2008. activation, % at 3 µM. HEK293 zebrafish TRPN1-YFP, Fluo-8 calcium fluorescence; 100% = response to 87 µM carbachol;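 active means activation above its plate's cutoff, the mean activation of test wells on that plate plus 3 SD, cut at about 19% in these data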;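 further: 0% = DMSO alone and 100% = 87 µM carbachol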
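Control set: carbachol 87 µM as high control, DMSO as low control; system: HEK293 stable line with zebrafish TRPN1-YFP; read-out: % activation versus carbachol response; detection: intracellular calcium fluorescence with Fluo-8; doses: single test compound dose, 3 µM nominal, 0.3% DMSO; schedule: dye 1 h 37 °C plus 30 min RT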
TRPML3 agonist: human TRPML3 channel agonists, primary screen, cell-based, HEK293 TRPML3-YFP, Fluo-8 calcium fluorescence, 3 µM; Mucolipin-3 (Homo sapiens), Q8TDD5; 100% = the carbachol control signal; activation, % at 3 µM; 220,000 tested, 0.29% active; AID 1448, 2008;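 active means activation above its plate's cutoff, the mean activation of the plate's test wells plus 3 SD, cut at about 12% in these data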;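 further: 0% = DMSO only wells and 100% = carbachol wells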
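Test system – HEK293 line with stable expression of human TRPML3-YFP channel · Control set – carbachol 87 µM final as high control (100%), DMSO as low control (0%) · Signal – Fluo-8 calcium dye fluorescence, ex 470-495, em 515-575 nm · Incubation – 1-h 37 °C dye load, 5-s basal, 120-s post-compound reads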
ABCB1 block: ABCB1 efflux pump inhibitors, primary screen, cell-based, multiplex, flow cytometry, ABCG2 counter-screen | ATP-dependent translocase ABCB1 (Homo sapiens), P08183 | CCRF-Adr cells, JC-1 efflux | inhibition, % at 6.6 µM | 190,000 tested, 0.067% active; in the data active means inhibition above about 40%;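 further: 0% = vehicle and 100% = reference inhibitor; higher value means more JC-1 retained so stronger ABCB1 efflux block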
ABCG2 block: ABCG2 efflux pump inhibitors, primary screen, multiplex with ABCB1, IgMXP3 cells, flow cytometry | Broad substrate specificity ATP-binding cassette transporter ABCG2 (Homo sapiens), Q9UNQ0 | JC-1 efflux | inhibition, % at 6.6 µM | 190,000 tested, 0.1% active | AID 1325, 2008;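 active means inhibition above 80%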;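 further: 0% = DMSO and 100% = nicardipine control wells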
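Test system: IgMXP3 (ABCG2) plus far-red-tagged CCRF-Adr (ABCB1) cells / Amount: 3 million cells/mL in well / Reagent: JC-1 transporter substrate / Timing: 10 min compound exposure, 25 °C / Signal: flow cytometry, 530 nm JC-1 signal / Read-out: percent efflux inhibition, scaled nicardipine 100% to DMSO 0% / Benchmarks: nicardipine as high control, DMSO as low control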
ROMK mod: ROMK potassium channel modulators, primary screen, cell-based, thallium flux, MLSMR library; ATP-sensitive inward rectifier potassium channel 1 (Homo sapiens), P48048; Tet-inducible ROMK, thallium flux fluorescence; actives lie on both sides; B-score at 10 µM; 130,000 tested, 2% active; AID 1918, 2009;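 active means signal ratio slope over the read window, or its plate-corrected B-score, at least 3 SD from the plate mean, either direction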;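 further: B-score of the F/F0 ratio slope over 7 to 12 s after thallium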
Target sequence (P48048 whole entry, looked up): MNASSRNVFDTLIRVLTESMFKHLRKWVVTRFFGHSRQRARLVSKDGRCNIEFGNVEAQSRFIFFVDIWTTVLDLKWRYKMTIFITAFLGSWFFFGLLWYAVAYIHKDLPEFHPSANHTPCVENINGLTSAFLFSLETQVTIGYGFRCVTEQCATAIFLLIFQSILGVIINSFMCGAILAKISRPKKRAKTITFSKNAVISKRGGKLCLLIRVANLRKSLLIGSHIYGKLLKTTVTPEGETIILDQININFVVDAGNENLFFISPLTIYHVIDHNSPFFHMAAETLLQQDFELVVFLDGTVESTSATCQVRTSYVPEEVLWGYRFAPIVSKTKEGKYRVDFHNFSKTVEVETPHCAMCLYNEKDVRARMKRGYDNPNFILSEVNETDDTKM
Calb biofilm kill: clotrimazole potentiators killing C. albicans biofilm, primary screen, 4-compound mixtures; C. albicans biofilm persisters + clotrimazole, fluorescence viability; primary screen in compound mixtures of four per well; inhibition, % at 7.6 µM; 120,000 tested, 0.02% active; AID 1242, 2008;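 active means inhibition above 30.3% in the primary screen of four-compound pools, then above 30% when the compound was retested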;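 further: compounds exposed to preformed 24 h biofilms for 48 h; 0% = untreated biofilm control and 100% = clotrimazole plus chlorhexidine kill blank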
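System: C. albicans CAF4-2 wild-type biofilms; Medium: RPMI/MOPS medium, pH 7.0; Reagent: Clotrimazole, 50 µg/mL; Times: biofilm formation 24 h, compound exposure 48 h, 37 °C; Detection: 2-h Alamar Blue fluorescence, 535/590 nm excitation/emission; Evaluation: percent inhibition of biofilm viability.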
TRPN1 counter: zebrafish TRPN1 channel agonists, counter-screen for TRPML3 agonist project, cell-based, HEK293 TRPN1-YFP, Fluo-8 calcium; AID 1525, 2009; shares compounds with TRPML3 agonist; 310 tested, 10% active; activation, % at 3 µM; Fluo-8 calcium fluorescence; scaled: carbachol wells 100%, DMSO wells 0%;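 active means mean activation over replicates above a set limit taken from the earlier TRPN1 channel primary screen, cut at about 19% in these data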;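 further: 100% = carbachol and 0% = 0.3% DMSO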
TRPML3 confirm: human TRPML3 channel agonists, confirmation, cell-based, HEK293 TRPML3-YFP, Fluo-8 calcium, triplicate | shares compounds with TRPML3 agonist | Fluo-8 calcium fluorescence; 100% set by carbachol, 0% by DMSO | activation, % at 3 µM | 310 tested, 80% active | AID 1526, 2009;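 active means activation above a set limit derived from the earlier primary screen, cut at about 12% in these data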
The depositor's hits bear a star; · = not tested or not shown.

SMILES	zfTRPN1 agonist	TRPML3 agonist	ABCB1 block	ABCG2 block	ROMK mod	Calb biofilm kill	TRPN1 counter	TRPML3 confirm
COc1ccc(OC)c(N(CC(=O)N2CCCCC2)S(=O)(=O)c2ccc(OC)c(OC)c2)c1	0	88*	1	1	1.1	14	2	105*
Cc1ccc(S(=O)(=O)c2c(C)nn(C(C)(C)C)c2OC(=O)C(C)(C)C)cc1	4	46*	·	·	·	·	5	39*
Cc1sc(NC(=O)C2C3CCC(C3)C2C(=O)O)c(C(N)=O)c1-c1ccc(C(C)(C)C)cc1 (centres undefined)	1	18*	0	0	-0.21	16	1	0
COC(=O)c1c(NC(=O)COC(=O)[C@@H](NS(=O)(=O)c2ccc(C)cc2)C(C)C)sc2c1CCC2	0	29*	3	13	-0.31	16	-1	50*
FC(F)Sc1ccc(NC(=S)NC2CCCC2)cc1	17	12*	0	1	-1.5	6	20*	7
COc1ccc(N(CC(=O)N2CCCCC2)S(=O)(=O)c2ccccc2)c(OC)c1	1	71*	5	-2	·	·	2	121*
CCC1Oc2ccc(C)cc2N(CC(=O)N(Cc2cccnc2)Cc2ccc(C)o2)C1=O (centres undefined)	0	0	0	-1	·	·	·	·
COC(=O)C(CCSC)NS(=O)(=O)c1ccc(Cl)cc1 (centres undefined)	0	0	0	0	-0.078	21	·	·
COc1ccc(NS(=O)(=O)c2cc(NC(=O)Cn3cnc4c3c(=O)n(C)c(=O)n4C)ccc2C)cc1	0	0	0	-2	-0.1	43	·	·
CCOC(=O)C1CCN(C(=O)C(C)N(c2ccc(Oc3ccccc3)cc2)S(C)(=O)=O)CC1 (centres undefined)	9	22*	1	0	0.66	6	8	18*
O=S(=O)(N1CCCCC1)N1CCN(c2cc(Cl)ccc2Cl)CC1	-1	19*	1	1	-0.48	9	-1	96*
Nc1c(C(=O)O)sc2nc3c(cc12)CCCC3	2	1	·	·	1.1	3	·	·
O=C1SC(SC(=Nc2ccccc2)Nc2ccccc2)C(=O)N1c1ccccc1 (centres undefined)	1	-1	-4	-4	1.8	9	·	·
CCOc1ccc(S(=O)(=O)NC(C)(C)C)cc1-c1nc2c(C(C)(C)C)nn(C)c2c(=O)[nH]1	-1	24*	2	3	-0.39	·	2	147*
Cc1cc(C)c(S(=O)(=O)N2CCCCC2)cc1N(C)S(=O)(=O)c1ccc(Cl)cc1	0	68*	2	6	·	·	-1	69*
Cc1ccc(S(=O)(=O)n2nccc2-c2c(-c3ccc(Cl)cc3)noc2C)cc1	1	82*	·	·	·	24	0	106*
Cn1nc(-c2ccccc2)c(N2CCCCC2)cc1=O	-1	0	0	-1	0.019	5	·	·
CC(C)(C)[C@]1(O)CCN2C[C@H]3c4ccccc4CCc4cccc(c43)[C@@H]2C1	-3	25*	1	1	·	11	-1	42*
Cc1cccc(NC(=S)NNC(=O)c2cccc([N+](=O)[O-])c2)c1	3	3	·	·	-1.1	0	·	·
O=C(C1=C(O)C(=O)N(c2nccs2)C1c1ccccc1)c1cc2ccccc2o1 (centres undefined)	16	12*	·	·	·	13	5	2
COC(=O)c1cc(-c2ccc(S(=O)(=O)N3CCCCC3)cc2)c(C(F)(F)F)s1	0	16*	·	·	·	19	-1	19*
O=S(=O)(c1cccc(F)c1)N1CCN(C(=S)NCc2ccccc2)CC1	1	1	0	1	0.07	31	·	·
S=C1CCC(c2ccc(Cl)cc2)=NN1c1ccccc1	-2	16*	·	·	·	23	-2	9
Cc1cc(C)n(-c2nc(C)nc(NCc3ccccc3)n2)n1	3	25*	2	9	-0.27	·	3	23*
Cc1ccc(S(=O)(=O)N2CCCCC2)cc1NC(=O)CNCc1ccco1	1	1	·	·	·	13	·	·
SMILES	zfTRPN1 agonist	TRPML3 agonist	ABCB1 block	ABCG2 block	ROMK mod	Calb biofilm kill	TRPN1 counter	TRPML3 confirm
CSc1nsc(/C=C/Nc2cccc(Cl)c2)c1C#N	1	40*	0	0	-0.81	·	0	14*
Cn1c(N)c(C(=O)COC(=O)c2ccc(Cl)c(S(=O)(=O)N3CCCC3)c2)c(=O)n(C)c1=O	4	1	·	·	·	21	·	·
O=S(=O)(NCCNc1ncc(C(F)(F)F)cc1Cl)C(F)(F)F	15	14*	1	10	0.39	19	21*	9
O=S(=O)(c1ccccc1)C1(S(=O)(=O)c2ccccc2)CCCC1	2	18*	1	11	·	·	1	29*
CC1CCCN(C(=O)CSCC(=O)Nc2nc(-c3cccs3)cs2)C1 (centres undefined)	6	3	1	5	·	·	·	·
COCCOC(=O)/C(C#N)=C/c1cn(Cc2ccccc2)nc1-c1cccnc1	1	1	3	27	1.2	-13	·	·
CC1(C)CC(=O)c2cc(NC(=O)c3ccccc3)c(=O)oc2C1	0	0	1	18	·	21	·	·
CCOC(=O)c1sc(=S)n(C)c1NC(=O)c1ccc(C(C)(C)C)cc1	11	14*	·	·	·	23	16	10
CCN(C1CCCCC1)S(=O)(=O)c1cc(C)ccc1OC	-1	22*	0	4	-1.6	·	-2	35*
N#C/C(=C\c1ccc(N2CCOCC2)o1)C(=O)Nc1ccc(O)cc1	10	4	0	6	·	7	·	·
CC12CCC(C(=O)N(CSC(=S)N/N=C\c3ccccc3O)C1=O)C2(C)C (centres undefined)	0	67*	-1	-3	-0.19	17	2	2
Cc1cc(C)cc(SCc2noc(C(=O)NCCCN3CCOCC3)c2C(=O)NCCCN2CCOCC2)c1	·	·	·	·	·	16	·	·
O=S(=O)(C=C(c1ccccc1)c1ccccc1)c1ccccc1	0	83*	1	3	·	·	-2	64*
